Assay outcomes deposited in PubChem by several laboratories.
An excerpt weighted towards active compounds, which were near 4.8% of everything screened.
RORa activator = RORA (human) activation; P35398; CHO-K1 Gal4-RORA LBD luciferase reporter, luminescence; percent increase over mock-subtracted basal signal; activation, % at 10 µM; 65,000 tested, 1.5% active;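 active = activation above the mean of all tested compounds plus 3 SD, cut at about 49% in these data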;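 also: 0% = DMSO-treated RORA cells and 100% = added signal equal to DMSO minus mock-transfected cells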
Target sequence (P35398 whole entry, looked up, the tested form may be a part): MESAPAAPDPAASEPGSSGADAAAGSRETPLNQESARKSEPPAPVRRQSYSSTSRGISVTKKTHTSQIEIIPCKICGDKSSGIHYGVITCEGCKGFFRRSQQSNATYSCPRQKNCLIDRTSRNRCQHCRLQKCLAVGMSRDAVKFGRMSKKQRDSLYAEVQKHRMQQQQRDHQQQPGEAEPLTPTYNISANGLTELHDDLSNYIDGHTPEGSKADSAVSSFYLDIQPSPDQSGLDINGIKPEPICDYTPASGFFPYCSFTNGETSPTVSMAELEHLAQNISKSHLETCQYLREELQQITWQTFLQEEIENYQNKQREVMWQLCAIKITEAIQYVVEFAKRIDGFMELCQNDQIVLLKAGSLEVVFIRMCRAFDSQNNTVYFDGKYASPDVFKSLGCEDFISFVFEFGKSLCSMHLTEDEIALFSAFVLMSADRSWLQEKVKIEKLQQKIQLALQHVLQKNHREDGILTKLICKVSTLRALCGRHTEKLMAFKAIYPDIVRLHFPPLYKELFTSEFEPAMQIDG
ERa coact inh = blocks coactivator binding to human estrogen receptor alpha; P03372; TR-FRET ER-alpha LBD / SRC-1 peptide, estradiol-bound; inhibition, % at 25.6 µM; 86,000 tested, 1.7% active; AID 629; in the data active = inhibition above about 50%;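 also: 0% = receptor plus peptide control and 100% = peptide only without receptor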
PTK2B oligo ant = antagonists of human Pyk2 oligomerization. Q14289. z-score (the deposit names both 25 µM and 10 µM). Q293 cells, Pyk2 FERM NanoBiT luminescence; hits give low values. 99,000 tested, 0.83% active;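 active = Z-score of -3 or lower, scaled per plate to the spread of control and sample wells; inactive = z-score above -3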;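 also: negative z-score means lost luminescence so less FERM oligomerization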
SF1 activator = activates the human nuclear receptor SF-1; 65,000 tested, 1.9% active; Q13285; AID 522; CHO-K1 Gal4-SF-1 LBD luciferase reporter; % increase over DMSO SF-1-specific signal; activation, % at 10 µM;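 active = activation above the mean activation of all tested compounds plus 3 SD, cut at about 50% in these data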
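Assay system – CHO-K1 cells with Gal4–hSF-1 LBD chimera plus Gal4-driven luciferase · Quantity – 4,000 cells per well · Times – compound added 1 h post-seeding, 20 h exposure at 37 °C, 5% CO2 · Measured by – luciferase light emission · Benchmarks – DMSO and mock-transfected background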
ERb coact inh = blocks coactivator binding to human estrogen receptor beta | Q92731 | TR-FRET ER-beta LBD / SRC1-Cy5 peptide binding; receptor agonist-loaded with 1 µM estradiol | inhibition, % at 25.6 µM | 86,000 tested, 1.3% active;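 active = compounds whose percent inhibition of the receptor-coactivator binding signal exceeds about 50% in the single-dose screen, limit read from the data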;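 also: 0% = receptor plus peptide wells without compound and 100% = peptide-only wells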
ERa SRC1 pot = enhances coactivator binding to human estrogen receptor alpha | P03372 | TR-FRET ERalpha-LBD/SRC-Cy5 coactivator binding, 2 h; 100 = basal binding, no effect | coactivator binding (% of control), % at 25.6 µM | 86,000 tested, 1.3% active | AID 639; in the data active = activity above about 200%;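 also: binding measured in presence of low estradiol as agonist stimulus; 0% = peptide alone without receptor and 100% = receptor with peptide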
Numbers without * were called inactive; [ ] = another dose, or the depositor's remark.

FC(F)(F)c1cc(-c2ccc(Cl)cc2)nc(NCc2cccnc2)n1 was read as ERa coact inh -2, PTK2B oligo ant -3*, ERb coact inh -8 and ERa SRC1 pot 94.
`CC1CC(C)CN(C(=O)c2ccccc2Nc2ccc(SC(F)F)cc2)C1` (configuration not stated) gave ERa coact inh -1, PTK2B oligo ant -1.4, ERb coact inh -8 and ERa SRC1 pot 93.
`N#Cc1cc(Oc2cccnc2)c(Oc2cccnc2)cc1C#N` gave ERa coact inh 46, PTK2B oligo ant 1.3, ERb coact inh 61*[fluorescence artefact?] and ERa SRC1 pot 46.
For COc1ccc(/C=C2/C(=O)N=C(N)N2C)cc1OC the results were ERa coact inh -12, PTK2B oligo ant 0.55, ERb coact inh -12 and ERa SRC1 pot 99.
COc1ccc(OC)c2sc(N3CCCCC3)nc12 was read as RORa activator 38, ERa coact inh -2, PTK2B oligo ant 0.95, SF1 activator 40, ERb coact inh 5 and ERa SRC1 pot 112.
Screening CCCSc1nc(SCC(=O)NCc2ccccc2)c2c3c(sc2n1)COC(C)(C)C3 returned ERa coact inh 2, PTK2B oligo ant 0.64, ERb coact inh 10 and ERa SRC1 pot 294*[fluorescence artefact?].
O=C(Nc1cccc(-c2nc3cccnc3s2)c1)c1ccco1 was read as RORa activator 22, ERa coact inh -18, PTK2B oligo ant -1.3, SF1 activator 36, ERb coact inh -21 and ERa SRC1 pot 104.
For Cc1ccc2c(CC(=O)Nc3ccc(N4CCN(C)CC4)cc3C)coc2c1 the results were RORa activator 11, ERa coact inh 19, PTK2B oligo ant -0.14, SF1 activator 10, ERb coact inh 21 and ERa SRC1 pot 94.
`c1ccc(C2Nc3ccccc3-c3nc4ccccc4n32)cc1` (configuration not stated) gave ERa coact inh -2, PTK2B oligo ant -0.88, ERb coact inh -10 and ERa SRC1 pot 104.
`COc1ccc(C)cc1NC(=O)c1cnc2scc(C)n2c1=O` gave RORa activator 4, ERa coact inh 20, SF1 activator -13, ERb coact inh 9 and ERa SRC1 pot 216*[fluorescence artefact?].
For O=C(Nc1ccccc1N1CCOCC1)c1cc(-c2ccco2)nc2ccccc12 the results were ERa coact inh 87*[fluorescence artefact?], PTK2B oligo ant -0.58, ERb coact inh 79* and ERa SRC1 pot 40.
For C/C(=N\N=C\c1ccccc1)c1nnn(-c2nonc2N)c1C the results were PTK2B oligo ant 0.37.
For CCOC(=O)c1cnc2ccc(C)cc2c1NCCO the results were ERa coact inh -1, PTK2B oligo ant 1.6, ERb coact inh -7 and ERa SRC1 pot 95.
For CCOc1ccc(C(C)=O)cc1COc1ccc(-n2cnnn2)cc1 the results were RORa activator 2, ERa coact inh 55*[fluorescence artefact?], PTK2B oligo ant 0.16, SF1 activator -11, ERb coact inh 23 and ERa SRC1 pot 53.
O=C(O)CC(c1ccc(Cl)cc1)N1C(=O)CCC1=O (configuration not stated) was read as RORa activator -17, ERa coact inh -6, PTK2B oligo ant 0.46, SF1 activator -3, ERb coact inh -5 and ERa SRC1 pot 120.
`CCCn1c(SCC(=O)Nc2ccccc2-c2ccccc2)nnc1-c1ccoc1C` gave RORa activator -13, ERa coact inh 0, PTK2B oligo ant -0.22, SF1 activator -5, ERb coact inh -10 and ERa SRC1 pot 99.
`COC(=O)c1cccc(C(=O)Nc2cnc3ccccc3c2)n1` gave RORa activator 43, PTK2B oligo ant -1.3 and SF1 activator 97*.
`CCOc1ccc(N2Cc3ccccc3C2)cc1` gave RORa activator 51*, ERa coact inh -8, PTK2B oligo ant -0.41, SF1 activator 62*, ERb coact inh -4 and ERa SRC1 pot 112.
Screening O=C(Nc1cccnc1)c1ccc(S(=O)(=O)N2CCCCCC2)cc1 returned ERa coact inh 52*[fluorescence artefact?], PTK2B oligo ant 1.3, ERb coact inh 47 and ERa SRC1 pot 21.
CCOC(=O)c1c(C2COc3ccccc3O2)csc1NC(=O)c1ccco1 (configuration not stated) was read as RORa activator -1, ERa coact inh 3, PTK2B oligo ant 0.16, SF1 activator 0, ERb coact inh 1 and ERa SRC1 pot 120.
Screening CC(C)Nc1nc(NC(C)C)nc(SCCOC(=O)Nc2ccc(Cl)cc2Cl)n1 returned PTK2B oligo ant -0.41.
Screening COc1cccc(C(=O)Nc2c(C(N)=O)oc3ccccc23)c1 returned RORa activator 12, ERa coact inh 1, SF1 activator 11, ERb coact inh 90*[fluorescence artefact?] and ERa SRC1 pot 81.
For Cc1ccc(S(=O)(=O)Cc2ccc(C(=O)N3CCN(Cc4ccccc4)CC3)o2)cc1 the results were RORa activator 17, ERa coact inh 61*[fluorescence artefact?], SF1 activator 6, ERb coact inh 58* and ERa SRC1 pot 85.
`Cc1c(C(=O)N2CCN(c3ccc(F)cc3)CC2)sc2nc(-c3ccccc3)cn12` gave RORa activator 18, ERa coact inh -12, PTK2B oligo ant 1.2, SF1 activator 2, ERb coact inh -13 and ERa SRC1 pot 137.
`CC(C)Cc1cc(C(=O)Nc2sc3c(c2C#N)CCC3)no1` gave ERa coact inh 4, ERb coact inh -2 and ERa SRC1 pot 90.
`O=C(Cc1cccs1)Nc1ccon1` gave RORa activator -6, ERa coact inh 23, PTK2B oligo ant -0.38, SF1 activator 7, ERb coact inh 24 and ERa SRC1 pot 90.
C=CCSc1n[nH]c(-c2ccc(OCCCC)cc2)n1 was read as RORa activator 31, ERa coact inh -3, PTK2B oligo ant -0.52, SF1 activator 68*, ERb coact inh -6 and ERa SRC1 pot 99.
`O=C1OC(c2ccccc2)=C/C1=C/N1CCCCC1` gave RORa activator 71*, ERa coact inh -7, PTK2B oligo ant 0.15, SF1 activator 22, ERb coact inh -5 and ERa SRC1 pot 130.
Screening CC1CCc2c(sc(NC(=O)C(=O)NCc3ccco3)c2C#N)C1 (configuration not stated) returned ERa coact inh -4, PTK2B oligo ant -0.56, ERb coact inh -11 and ERa SRC1 pot 109.
For CCNC(=O)CSc1nc2ccccc2c(=O)n1-c1cc(OC)ccc1OC the results were ERa coact inh 1, PTK2B oligo ant 0.89, ERb coact inh -1 and ERa SRC1 pot 102.
For Nc1nc2ccccc2n1/N=C/c1ccc(Br)cc1 the results were RORa activator 70*, ERa coact inh 4, PTK2B oligo ant 0.51, SF1 activator 69*, ERb coact inh -8 and ERa SRC1 pot 89.
CC([NH2+][O-])C(C)(C)NO (configuration not stated) was read as ERa coact inh -8, PTK2B oligo ant -0.69, ERb coact inh 2 and ERa SRC1 pot 110.
